SUMO1-SIM PPI = SUMO1-SIM interaction modulation. SUMO1 binding to a labelled peptide, TR-FRET, 1 h. inhibition, % at 20 µM. hit rate 0.33% among 360,000. P63165; in the data active = inhibition above about 37%
LMPTP block = blocks human LMPTP phosphatase; P24666; recombinant LMPTP-A, OMFP fluorogenic substrate, fluorescence intensity; inhibition, % at 20 µM; hit rate 0.22% among 360,000;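 active = compounds that cut the enzyme signal by at least half of the control window in the single-dose screen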;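 note: plate controls were DMSO wells with enzyme plus substrate for no effect and substrate without enzyme for full effect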
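Assay system: LMPTP-A phosphatase enzyme | Input: 0.625 nM enzyme | Also added: Fluorogenic phosphatase substrate OMFP at 400 µM final | Compound dosing: One test concentration per compound, 20 µM, with 3% DMSO overall | Schedule: 50 min enzyme reaction at room temperature, protected from light | Signal: Fluorescence intensity | Benchmarks: no-enzyme and uninhibited controls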
STEP block = STEP (human) phosphatase inhibition | recombinant STEP, OMFP fluorogenic substrate, fluorescence | inhibition, % at 20 µM | hit rate 0.25% among 360,000;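 active = inhibition at 20 µM, scaled per plate between control wells, above about 37%, limit read from the data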;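 note: 0% = DMSO with enzyme and substrate and 100% = substrate only without enzyme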
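Assay system: isolated STEP enzyme / Timing: 20 min at room temperature, dark / Doses: 20 µM, 1% DMSO / Technique: fluorescence intensity, excitation 480 nm, emission 540 nm / Reagent: fluorogenic phosphatase substrate OMFP at 25 µM final / Measure: percent inhibition scaled to no-enzyme and uninhibited-enzyme controls, plate-pattern corrected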
Scp1 inh = Scp-1 (human) phosphatase inhibition | Recombinant Scp1, phosphopeptide, malachite green phosphate absorbance | inhibition, % at 20 µM | hit rate 0.88% among 340,000 | AID 493091;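 active = inhibition above about 50% at 20 µM, limit read from the data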;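 note: plate controls were DMSO wells with enzyme for no effect and wells lacking enzyme for full effect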
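System: truncated SCP-1 phosphatase (76-261aa); medium: Tris acetate buffer pH 5.5 with MgCl2 and Tween-20; incubation: 45 min room-temperature reaction, 5 min colour, 30 min stabiliser; compound: single 20 µM dose, 1% DMSO; reagent: Phosphorylated 17-residue peptide substrate; read-out: % inhibition at 20 µM; technique: colorimetric free-phosphate detection, absorbance 630 nm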
DNMT1 inh = blocks human DNA methyltransferase DNMT1. P26358. DNMT1 molecular beacon, Hinp1I cleavage, fluorescence. inhibition (reported as % activation of signal), % at 10 µM. hit rate 0.83% among 360,000; in the data active = inhibition above about 50%
GRK2 inh = inhibitors of human GRK2 displacing RNA aptamer | bead flow cytometry, FAM-aptamer displacement from GRK2 | inhibition of aptamer binding, % at 10 µM | hit rate 0.59% among 330,000 | AID 488847;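 active = inhibition of aptamer binding above 40%, roughly 3 SD of noise, on plates passing a quality check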;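 note: median bead fluorescence of bound FAM aptamer so fluorescent compounds give negative values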
Target sequence (P25098 whole entry, looked up): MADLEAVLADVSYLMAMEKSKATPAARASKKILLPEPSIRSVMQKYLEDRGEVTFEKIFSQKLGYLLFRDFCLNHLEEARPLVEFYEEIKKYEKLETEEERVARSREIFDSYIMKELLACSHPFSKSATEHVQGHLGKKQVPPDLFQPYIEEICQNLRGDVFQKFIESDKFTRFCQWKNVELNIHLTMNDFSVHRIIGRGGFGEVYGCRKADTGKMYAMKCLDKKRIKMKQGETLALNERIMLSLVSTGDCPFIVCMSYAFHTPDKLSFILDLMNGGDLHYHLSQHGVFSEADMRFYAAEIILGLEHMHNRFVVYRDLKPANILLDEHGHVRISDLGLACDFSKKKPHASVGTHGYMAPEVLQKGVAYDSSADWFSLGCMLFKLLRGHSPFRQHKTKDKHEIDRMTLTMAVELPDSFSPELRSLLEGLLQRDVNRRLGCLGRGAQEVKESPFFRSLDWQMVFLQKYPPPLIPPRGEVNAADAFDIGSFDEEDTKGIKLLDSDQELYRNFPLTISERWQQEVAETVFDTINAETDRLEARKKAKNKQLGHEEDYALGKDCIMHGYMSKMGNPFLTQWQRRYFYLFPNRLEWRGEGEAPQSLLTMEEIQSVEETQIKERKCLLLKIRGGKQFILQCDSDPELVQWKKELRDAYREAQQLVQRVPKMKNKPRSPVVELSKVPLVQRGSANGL
Scp-1 conf = Scp-1 (human) inhibition, single-dose confirmed; shares compounds with Scp1 inh; recombinant SCP-1 catalytic domain, phosphate release, malachite green absorbance; inhibition, % at 20 µM; hit rate 61% among 2,500;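 note: plate controls were DMSO with enzyme for no effect and buffer wells lacking enzyme for full effect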
MG interference = colorimetric interference in Scp-1 counter-screen; Colorimetric interference counterscreen, malachite green absorbance 630 nm; apparent inhibition (interference), % at 20 µM; 2,500 tested, under 10 active; shares compounds with Scp1 inh;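 note: compounds added after enzyme reaction finished so only phosphate colour detection is probed; plate controls were DMSO wells with completed Scp-1 reaction for no effect and substrate wells lacking enzyme for full effect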
Scp-1 Tm shift = Scp-1 (human) binding by thermal shift | Recombinant SCP1, Sypro Orange thermal shift Tm | thermal shift relative to vanadate control, % at 40 µM | shares compounds with Scp1 inh | hit rate 25% among 1,500 | AID 540329;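 active = substances whose mean melting-temperature shift, as a percentage of the reference inhibitor's shift, reaches about 5.3%, limit read from the data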;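 note: 0% = Tm of DMSO wells and 100% = Tm with sodium orthovanadate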
Beacon interf DR = shows spectral interference in the DNMT1 beacon assay. shares compounds with DNMT1 inh. IC50, µM. AID 602382. 200 tested, under 10 active. molecular beacon fluorescence, spectral interference counter-screen; call rule not given here
DNMT1 inh conf = DNMT1 inhibition confirmation, single concentration; shares compounds with DNMT1 inh; DNMT1 molecular beacon HinP1I cleavage, fluorescence; inhibition, % at 10 µM; hit rate 8% among 2,300; AID 602385;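 active = average inhibition of at least 30% in the single-concentration confirmation test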
Beacon interf = beacon fluorescence artifact counter-screen; shares compounds with DNMT1 inh; DNMT1 molecular beacon spectral interference counterscreen, fluorescence 485/520; activation (fluorescence interference), % at 10 µM; hit rate 1% among 2,300; AID 602387;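 active = activation of at least 30% at 10 µM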;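 note: DNMT1 catalytic domain with a HinP1I cleavage step and a FAM/dabcyl DNA beacon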
Numbers without * were called inactive; / = not tested or not shown. The list is not random: actives were taken first. Their share in the collection is about 2.1%.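 Rule for the calls, unless noted: active = inhibition of at least 30% at 20 µM; inactive = the rest.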

SMILES	SUMO1-SIM PPI	LMPTP block	STEP block	Scp1 inh	DNMT1 inh	GRK2 inh	Scp-1 conf	MG interference	Scp-1 Tm shift	DNMT1 inh conf	Beacon interf	others
O=C1Nc2ccccc2SC(c2ccccc2)C1O (stereo not given)	5.3	19.7	-2.7	74.3*	99.3*	3.0	63.5*	-17.5	6.6*	14.2	-1.4
O=Cc1nc(-c2ccc(Cl)cc2)n2ccccc12	-22.0	-0.5	-0.5	-2.3	5.8	1.0	/	/	/	/	/
COc1c(O)cc2c(c1O)[C@@H]1OC(CO)C(O)C(O)[C@H]1OC2=O (stereo not given in full)	0.9	-0.4	-1.6	-0.7	-1.0	/	-7.4	-5.2	/	/	/
CCOC(=O)c1sc(NC(=O)CSc2nncs2)c(C(=O)OCC)c1C	3.3	0.0	0.8	52.3*	-9.0	2.0	-10.0	-15.6	/	/	/
O=C(Nc1cccnc1Cl)c1cc2c(s1)-c1ccccc1OC2	-7.0	-0.2	-2.6	-5.7	12.3	2.0	/	/	/	/	/
COc1ccccc1OCC(=O)NCC1CCCN(C(=O)c2cccc(C)c2)C1 (stereo not given)	-0.7	-0.8	-1.5	/	0.8	/	/	/	/	/	/
N#Cc1ccccc1CN1C(=O)S/C(=C/c2cccn2-c2ccc(C(=O)O)cc2)C1=O	-13.1	14.1	11.8	92.2*	106.0*	26.0	62.9*	-20.8	-2.5	3.9	0.6
CCOc1cc(S(=O)(=O)NC2CCCC2)ccc1Cl	1.0	0.8	0.2	-15.9	-1.0	1.0	/	/	/	/	/
O=C(O)c1cccc(-n2cccc2/C=C2/SC(=O)N(CC(=O)N3CCCC3)C2=O)c1	-0.6	0.6	22.6	66.7*	70.0*	34.0	54.1*	-20.5	-7.5	2.0	3.7
Cn1c(N)c(C(=O)COC(=O)c2cc(-c3ccco3)nc3ccccc23)c(=O)n(C)c1=O	30.6	61.7*	7.6	73.2*	109.6*	/	67.0*	-13.9	14.6*	30.9*	-0.5	Beacon interf DR=>99
Cc1ccc(NS(=O)(=O)c2cc(OCC(N)=O)c(C)cc2Cl)cc1	2.5	-0.1	-3.5	-2.7	9.6	0.0	/	/	/	/	/
O=C(Nc1sc2c(c1C(=O)O)CCC2)c1ccccc1	10.2	8.9	23.1	58.1*	82.2*	21.0	53.8*	-14.8	6.6*	0.2	6.8
COc1cc(NC(=O)COC(=O)c2ccc(S(=O)(=O)N3CC(C)CC(C)C3)cc2)c(C)cc1[N+](=O)[O-] (stereo not given)	10.4	1.4	2.1	66.9*	55.8*	0.0	34.8*	-10.4	0.6	0.0	-0.6
O=C(O)c1cccc(-n2cccc2/C=C2/NC(=O)N(c3cccc(Cl)c3)C2=O)c1	34.7	4.7	3.0	85.4*	97.3*	23.0	63.5*	-15.6	3.5	25.3	3.6
S=C1Nc2ccccc2CS1	-0.7	-0.8	0.1	/	3.0	/	/	/	/	/	/
O=C(/C=C/c1ccco1)N1CCN(S(=O)(=O)c2ccccc2)CC1	5.7	9.8	18.2	73.0*	66.1*	78.0*	69.5*	-9.8	-10.2	4.4	3.8
O=C(Nc1ccccc1)C1CCCN1C(=O)NCc1ccccc1 (stereo not given)	3.8	1.1	-3.6	-6.5	0.6	0.0	/	/	/	/	/

Screening data: PubChem BioAssay, several laboratories
